These results are taken from publication PMC10928719 (ACS Infectious Diseases, 2024).

For orientation: CC50 means the concentration at which the toxic effect on the cells reaches its halfway point. Higher therefore signals better tolerance by the cells. One may read the IC50 as the concentration that inhibits the measured activity by half.

Where two headings read alike, the source gives them in different places.

Data set [1] has as its system HIV-1 vector with IN mutant N155H. In words: Single-round infection assay, IN mutant N155H. The data set is classed as cell-based. The conditions noted are these: Human immunodeficiency virus 1, read-out: EC50 N155H. The method in brief:
(§1)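 293 cells were co-transfected by calcium phosphate with pNLNgoMIVR–ΔLUC (16 μg; WT or IN mutant) plus pHCMV-g (4 μg) and washed ~6 h later. Supernatant was harvested 48 h later, clarified, filtered and diluted. HOS cells (4000/well) were pretreated 3 h at 37 °C with test compound (11 dilutions, 5 μM–0.0001 μM), then infected for 48 h. Luciferase was read and EC50 fitted by nonlinear regression.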

Data set [2] deals with human osteosarcoma (HOS) cells. In words: Cellular cytotoxicity. The data set is classed as cell-based. The conditions noted are these: 50% reduction in the level of ATP in HOS cells, 48 h. The procedure, abridged:
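HOS cells grown in DMEM with 5% FBS, 5% newborn calf serum and penicillin/streptomycin, then seeded at 4000 cells/well the day before the assay. Test compound was added over 250 μM to 0.05 μM and cells were held at 37 °C for 48 h. ATP luminescence reagent was read after 20 min at room temperature. CC50 came from a nonlinear regression fit.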

For data set [3], the system named is HIV-1 vector with IN mutant G140S/Q148H. In words: Single-round infection assay, IN mutant G140S/Q148H. The data set is classed as cell-based. The conditions noted are these: Human immunodeficiency virus 1, read-out: EC50 G140S/Q148H. The procedure, abridged:
as §1

For data set [4], the system named is HIV-1 vector with wild-type (WT) IN. In words: Single-round infection assay, viral construct with WT IN. The conditions noted are these: read-out: EC50 WT, single-round HIV-1 vector, HOS cells. The data set is classed as cell-based. The method in brief:
as §1

Data set [5] has as its system HIV-1 vector with IN mutant R263K. Nature of the data set: Single-round infection assay, IN mutant R263K. The conditions noted are these: read-out: EC50 R263K, single-round HIV-1 vector. The data set is classed as cell-based. The procedure, abridged:
as §1

The test system of data set [6] is HIV-1 vector with IN mutant G118R. Nature of the data set: Single-round infection assay, IN mutant G118R. The data set is classed as cell-based. The conditions noted are these: for resistance / loss of potency against G118R mutant: our single-round infection assays. The method in brief:
as §1

In data set [7] the test system is HIV-1 vector with IN mutant S230N. In words: Single-round infection assay, IN mutant S230N. The data set is classed as cell-based. The conditions noted are these: read-out: EC50 S230N, single-round HIV-1 vector. The method in brief:
as §1

Data set [8] deals with HIV-1 vector with wild-type (WT) IN. The conditions noted are these: read-out: EC50 WT, single-round HIV-1 vector, previously reported ref 46; cited from earlier work.
The subject of data set [9] is HIV-1 vector with IN mutant E138K/Q148K. Nature of the data set: Single-round infection assay, IN mutant E138K/Q148K. The data set is classed as cell-based. The conditions noted are these: Human immunodeficiency virus 1, read-out: EC50 E138K/Q148K. The method in brief: (§2)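 Vector carrying the mutant IN was made by calcium phosphate co-transfection of 293 cells with pNLNgoMIVR–ΔLUC (16 μg) and pHCMV-g (4 μg); supernatant was collected 48 h after washing. HOS cells were exposed 3 h at 37 °C to test compound (11 dilutions, 5 μM–0.0001 μM), then infected for 48 h. Luciferase luminescence gave EC50 by nonlinear regression; n = 4 independent experiments, each in triplicate.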

Data set [10] deals with HIV-1 vector with IN mutant E138A/G140S/Q148H. Nature of the data set: Single-round infection assay, IN mutant E138A/G140S/Q148H. The conditions noted are these: Human immunodeficiency virus 1, read-out: EC50 E138A/G140S/Q148H. The data set is classed as cell-based. The method in brief:
as §2

Data set [11] has as its system HIV-1 vector with IN mutant L74M/G140C/Q148R. Nature of the data set: Single-round infection assay, IN mutant L74M/G140C/Q148R. The data set is classed as cell-based. The conditions noted are these: Human immunodeficiency virus 1, read-out: EC50 L74M/G140C/Q148R. The method in brief:
as §2

Data set [12] deals with HIV-1 vector with IN mutant E138K/G140C/Q148R. Nature of the data set: Single-round infection assay, IN mutant E138K/G140C/Q148R. The data set is classed as cell-based. The conditions noted are these: Human immunodeficiency virus 1, read-out: EC50 E138K/G140C/Q148R. The procedure, abridged:
as §2

Data set [13] has as its system HIV-1 vector with IN mutant T97A/G140S/Q148H. In words: Single-round infection assay, IN mutant T97A/G140S/Q148H. The data set is classed as cell-based. The conditions noted are these: Human immunodeficiency virus 1, read-out: EC50 T97A/G140S/Q148H. The method in brief:
as §2

Data set [14] deals with Sso7d IN (HIV-1 integrase) (UniProt P12497+P39476). Nature of the data set: In vitro IN strand transfer assay. The data set is classed as biochemical.
The test system of data set [15] is HIV-1 vector with IN mutant G140A/Q148K. Nature of the data set: Single-round infection assay, IN mutant G140A/Q148K. The data set is classed as cell-based. The conditions noted are these: Human immunodeficiency virus 1, read-out: EC50 G140A/Q148K. The method in brief: as §2
Data set [16] deals with HIV-1 vector with IN mutant E138K/G140S/Q148H. Nature of the data set: Single-round infection assay, IN mutant E138K/G140S/Q148H. The data set is classed as cell-based. The conditions noted are these: Human immunodeficiency virus 1, read-out: EC50 E138K/G140S/Q148H. The procedure, abridged: as §2
The subject of data set [17] is HIV-1 vector with IN mutant G140S/Q148R. In words: Single-round infection assay, IN mutant G140S/Q148R. The data set is classed as cell-based. The conditions noted are these: Human immunodeficiency virus 1, read-out: EC50 G140S/Q148R. The procedure, abridged: as §2
Data set [18] relates to HIV-1 vector with IN mutant E138K/G140A/Q148K. Nature of the data set: Single-round infection assay, IN mutant E138K/G140A/Q148K. The conditions noted are these: Human immunodeficiency virus 1, read-out: EC50 E138K/G140A/Q148K. The data set is classed as cell-based. The procedure, abridged: as §2
The test system of data set [19] is HIV-1 vector with IN mutant G118R. The conditions noted are these: single-round infection assays; cited from earlier work.
For data set [20], the system named is HIV-1 vector with IN mutant R263K. The conditions noted are these: single-round infection assays; cited from earlier work.
Data set [21] has as its system HIV-1 vector with IN mutant G140S/Q148H. The conditions noted are these: single-round infection assays; cited from earlier work.

`O=C(NCc1ccc(F)cc1F)c1cn2cc[nH]c(=O)c2c(O)c1=O` [6a]: the EC50 was 457 ± 21 nM in [1] and above 5000 nM in data set [3]. In addition, the midpoint of cytotoxicity in [2], the CC50, lay at 150000 ± 19900 nM.
On to `COCC(C)n1ccn2cc(C(=O)NCc3ccc(F)cc3F)c(=O)c(O)c2c1=O` (centres unmarked) [6k], for which the EC50 in [1] was 5 ± 0.7 nM; in data set [3], 34.1 ± 5.4 nM.
`COC(Cn1ccn2cc(C(=O)NCc3ccc(F)cc3F)c(=O)c(O)c2c1=O)OC` [6l]: the EC50 in data set [1] was determined as 27.7 ± 2.7 nM; in [3] it was 1150 ± 114 nM.
On to `CC(C)=CCC/C(C)=C/Cn1ccn2cc(C(=O)NCc3ccc(F)cc3F)c(=O)c(O)c2c1=O` [6m], for which the EC50 in data set [4] is 38.9 ± 6.7 nM; in [1], 81.6 ± 7.6 nM; in [3], 365 ± 43.3 nM.
Consider `O=C(NCc1ccc(F)cc1F)c1cn2c(c(O)c1=O)C(=O)NCC2` [7a], for which the EC50 in [3] was above 5000 nM; in data set [5], 148 ± 36.5 nM.
On to `COC(CN1CCn2cc(C(=O)NCc3ccc(F)cc3F)c(=O)c(O)c2C1=O)OC` [7l], for which the EC50 in data set [1] came out at 6.3 ± 0.7 nM; in data set [6] (read-out: EC50 G118R, single-round HIV-1 vector, IN G118R), 36.4 ± 1.3 nM; in [3], 394 ± 39 nM.
With `CC(C)CCCC(C)CCN1CCn2cc(C(=O)NCc3ccc(F)cc3F)c(=O)c(O)c2C1=O` (centres unmarked) [7m], the EC50 in data set [4] stood at 21.4 ± 2.5 nM; in data set [1], 25.6 ± 4.2 nM; in data set [3], 109 ± 20.5 nM; in [7] it was 41.8 ± 4.2 nM.
Consider `O=C(NCc1c(F)cc(F)cc1F)c1cn2c(c(O)c1=O)C(=O)N1[C@H]3CC[C@H](C3)O[C@@H]1C2` [BIC, bictegravir], for which the “resistance / loss of potency against G118R mutant” value (shortened to “resistance / loss of potency”) in [6] is 4 ×. Besides, the EC50 in [8] is 2.4 ± 0.4 nM.
As for `C[C@H]1CO[C@@H]2Cn3cc(C(=O)NCc4ccc(F)cc4F)c(=O)c(O)c3C(=O)N12` [CAB, cabotegravir], the EC50 in data set [9] is 772 ± 72.2 nM; in data set [10], 70.2 ± 9 nM; in data set [11], 220 ± 41.2 nM; in data set [12], 134.2 ± 0.3 nM; in data set [13], 43.7 ± 4.2 nM; in [15] it was 393 ± 51.1 nM. The EC50 is 93 ± 6.1 nM in data set [16], 415 ± 14.5 nM in data set [17], 1.8 ± 0.5 nM in [8] and 610 ± 8.6 nM in [18]. Also, the “resistance / loss of potency” value in data set [6] is 17 ×. Also, in data set [14], the midpoint of inhibition, the IC50, lay at 381 nM.
Take `C[C@@H]1CCO[C@H]2Cn3cc(C(=O)NCc4ccc(F)cc4F)c(=O)c(O)c3C(=O)N12` [DTG, dolutegravir]: the “resistance / loss of potency” value in data set [6] came to 9 ×. The “reduction in susceptibility relative to WT, G118R” value in data set [19] is above 5 fold. Moreover, in data set [20], the “reduction in susceptibility relative to WT, R263K” value is recorded as 2 fold. Further, the “reduction in susceptibility relative to WT, G140S/Q148H” value in data set [21] is 2 fold. Further, in data set [8], the EC50 is 2.6 ± 0.3 nM.
